Results: ChEMBL document CHEMBL3526050, “Elucidation of the metabolic pathways and the resulting multiple metabolites of almorexant, a dual orexin receptor antagonist, in humans” (Drug Metab Dispos, 2013)
Blank lines part the entries; values can stand above or below the compound they belong to.

How the values were obtained:
[1] = Drug level in feces of healthy human treated with [14C]almorexant at 200 mg, po dosed as single dose; assay type: ADME, organism-based; conditions: in vivo
Outline: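 Feces pooled by weight across 6 subjects (0–48 to 192–332 h) and extracted three times with acetonitrile, then dried and reconstituted. Analyzed by radio-LC-MS/MS with a methanol/acetonitrile gradient and scintillation-counted fractions. Procedural recovery was 73.0%. Reported as percent of administered radioactive dose.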

Blood [2] = experiment: Cmax in healthy human whole blood assessed as radioactivity at 200 mg, po dosed as single dose; assay type: ADME, organism-based; design: dose 200 mg, route oral; conditions: in vivo
Outline: (§1)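 Six fasted healthy male subjects given one oral capsule of 200 mg almorexant with about 84 µCi 14C. EDTA blood taken pre-dose to 240 h. Whole blood (solubilized, peroxide-treated) and plasma counted in triplicate by liquid scintillation. Noncompartmental PK: Cmax/Tmax read directly, linear trapezoidal AUC extrapolated via λz, t1/2 = ln2/λz. Geometric mean (95% CI), Tmax median (range).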

[3] = AUC (0 to infinity) in healthy human at 200 mg, po dosed as single dose; assay type: ADME, organism-based; design: dose 200 mg, route oral, time infinity; conditions: plasma
Outline: (§2)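 Plasma parent and metabolites M3, M5, M6, M8 after one 200 mg oral 14C dose in 6 fasted male subjects, sampled 0.17–240 h. Validated LC-MS/MS with penta-deuterated internal standards and positive ESI. Low range 0.4/1.0–100 ng/mL using supported liquid extraction, high range 50–1000 ng/mL using protein precipitation. Noncompartmental analysis, geometric means (95% CI), Tmax median (range).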

[4] = Tmax in healthy human at 200 mg, po dosed as single dose; assay type: ADME, organism-based; conditions: in vivo; outline: as §2
Homo sapiens [5] = experiment: Cmax in healthy human assessed as total radioactivity at 200 mg, po dosed as single dose; assay type: ADME, organism-based; design: dose 200 mg, route oral; conditions: in vivo; outline: as §1
Homo sapiens [6] = experiment: Tmax in healthy human assessed as total radioactivity at 200 mg, po dosed as single dose; assay type: ADME, organism-based; conditions: in vivo; outline: as §1
Plasma [7] = experiment: Cmax in healthy human plasma assessed as radioactivity at 200 mg, po dosed as single dose; assay type: ADME, organism-based; design: dose 200 mg, route oral; conditions: in vivo; outline: as §1
Blood [8] = experiment: Half life in healthy human whole blood assessed as radioactivity at 200 mg, po dosed as single dose; assay type: ADME, organism-based; conditions: in vivo; outline: as §1
[9] = Cmax in healthy human at 200 mg, po dosed as single dose; assay type: ADME, organism-based; design: dose 200 mg, route oral; conditions: in vivo; outline: as §2
Blood [10] = experiment: Tmax in healthy human whole blood assessed as radioactivity at 200 mg, po dosed as single dose; assay type: ADME, organism-based; conditions: in vivo; outline: as §1
Plasma [11] = experiment: Tmax in healthy human plasma assessed as radioactivity at 200 mg, po dosed as single dose; assay type: ADME, organism-based; conditions: in vivo; outline: as §1
Plasma [12] = experiment: Half life in healthy human plasma assessed as radioactivity at 200 mg, po dosed as single dose; assay type: ADME, organism-based; conditions: in vivo; outline: as §1
Homo sapiens [13] = experiment: Drug level in healthy human at 200 mg, po dosed as single dose relative to total radioactivity; assay type: ADME, organism-based; conditions: in vivo
Outline: (§3)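 Plasma from 6 subjects given one 200 mg oral 14C dose, pooled over at least 2 time points and acetonitrile-precipitated. Radio-LC-MS/MS used a C18 column with ammonium formate pH 4.0/acetonitrile gradient and 0.15-min fractions scintillation-counted. Peak radioactivity converted to ng-equivalents/mL to give AUC0-t. Co-eluting metabolites grouped and expressed relative to parent AUC and to total radioactivity.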

Plasma [14] = experiment: Drug level in plasma of healthy human treated with [14C]almorexant at 200 mg, po dosed as single dose; assay type: ADME, organism-based; conditions: in vivo; outline: as §3
Homo sapiens [15] = experiment: Tlast in healthy human at 200 mg, po dosed as single dose; assay type: ADME, organism-based; conditions: in vivo; outline: as §3
Homo sapiens [16] = experiment: Toxicity in healthy human assessed as effect on ECG variables parameters at 200 mg, po dosed as single dose; assay type: organism-based; conditions: in vivo
Homo sapiens [17] = experiment: Toxicity in healthy human at 200 mg, po dosed as single dose; assay type: organism-based; conditions: in vivo
Homo sapiens [18] = experiment: Toxicity in healthy human assessed as effect on vital signs parameters at 200 mg, po dosed as single dose; assay type: organism-based; conditions: in vivo
[19] = Half life in healthy human at 200 mg, po dosed as single dose; assay type: ADME, organism-based; conditions: in vivo; outline: as §2
[20] = Drug excretion in healthy human feces assessed as total radioactivity at 200 mg, po dosed as single dose; assay type: ADME, organism-based; conditions: in vivo
Outline: (§4)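 Urine collected in 8-h then 24-h intervals, and all feces for 10 days (longer if recovery <90%) after one 200 mg oral 14C dose in 6 fasted males. Urine counted directly by liquid scintillation. Feces homogenized in water, and about 300 mg aliquots combusted before counting, done in triplicate. Stearic acid 14C quality controls were included.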

Homo sapiens [21] = experiment: Tlast in healthy human assessed as total radioactivity at 200 mg, po dosed as single dose; assay type: ADME, organism-based; conditions: in vivo
Homo sapiens [22] = experiment: AUC (0 to t) in healthy human at 200 mg, po dosed as single dose; assay type: ADME, organism-based, Plasma; conditions: in vivo; outline: as §3
[23] = Ratio of drug level in whole blood to plasma in healthy human at 200 mg, po dosed as single dose; assay type: ADME, organism-based; conditions: whole blood and plasma; outline: as §1
Homo sapiens [24] = experiment: Toxicity in healthy human assessed as effect on clinical laboratory parameters at 200 mg, po dosed as single dose; assay type: organism-based; conditions: in vivo
Homo sapiens [25] = experiment: Toxicity in healthy human assessed as incidence of adverse events at 200 mg, po dosed as single dose; assay type: organism-based; conditions: in vivo
Blood [26] = experiment: AUC (0 to infinity) in healthy human whole blood assessed as radioactivity at 200 mg, po dosed as single dose; assay type: ADME, organism-based; design: dose 200 mg, route oral, time infinity; conditions: in vivo; outline: as §1
[27] = Drug excretion in healthy human urine assessed as total radioactivity at 200 mg, po dosed as single dose; assay type: ADME, organism-based; conditions: in vivo; outline: as §4
Homo sapiens [28] = experiment: AUC (0 to t) in healthy human assessed as total radioactivity at 200 mg, po dosed as single dose; conditions: in vivo
Plasma [29] = experiment: AUC (0 to infinity) in healthy human plasma assessed as radioactivity at 200 mg, po dosed as single dose; assay type: ADME, organism-based; design: dose 200 mg, time infinity, route oral; conditions: in vivo; outline: as §1
Homo sapiens [30] = experiment: Cmax in healthy human treated with [14C]almorexant at 200 mg, po dosed as single dose; assay type: ADME, organism-based; design: dose 200 mg, route oral; conditions: in vivo
Homo sapiens [31] = experiment: Tmax in healthy human treated with [14C]almorexant at 200 mg, po dosed as single dose; assay type: ADME, organism-based; conditions: in vivo; outline: as §2
Homo sapiens [32] = experiment: AUC (0 to infinity) in healthy human treated with [14C]almorexant at 200 mg, po dosed as single dose; assay type: ADME, organism-based, Plasma; design: dose 200 mg, route oral, time infinity; conditions: in vivo
Homo sapiens [33] = experiment: Half life in healthy human treated with [14C]almorexant at 200 mg, po dosed as single dose; assay type: ADME, organism-based; conditions: in vivo; outline: as §2
Homo sapiens [34] = experiment: Drug level in healthy human treated with [14C]almorexant at 200 mg, po dosed as single dose relative to almorexant; assay type: ADME, organism-based; conditions: in vivo; outline: as §3
Homo sapiens [35] = experiment: AUC (0 to t) in healthy human treated with [14C]almorexant at 200 mg, po dosed as single dose; assay type: ADME, organism-based, Plasma; conditions: in vivo; outline: as §3
Homo sapiens [36] = experiment: Tlast in healthy human treated with [14C]almorexant at 200 mg, po dosed as single dose; assay type: ADME, organism-based; conditions: in vivo; outline: as §3
Homo sapiens [37] = experiment: Drug level in healthy human treated with [14C]almorexant at 200 mg, po dosed as single dose relative to total radioactivity; assay type: ADME, organism-based; conditions: in vivo; outline: as §3
[38] = Clearance in po dosed healthy human; assay type: ADME, organism-based; conditions: in vivo
[39] = Tmax in po dosed healthy human; assay type: ADME, organism-based; conditions: in vivo
[40] = Absolute bioavailability in po dosed healthy human; assay type: ADME, organism-based; conditions: in vivo
[41] = Terminal half life in po dosed healthy human; assay type: ADME, organism-based; conditions: in vivo, read-out: beta t1/2 (converted)
Homo sapiens [42] = experiment: Volume of distribution in po dosed healthy human; assay type: ADME, organism-based; conditions: in vivo
[43] = Tmax in po dosed healthy human receiving additional evening dose; assay type: ADME, organism-based; conditions: in vivo

Cmax (Homo sapiens [30]): 61.4 ng/mL | Tmax (Homo sapiens [31]): 60 min | Drug metabolism (Plasma [14]): metabolite_detected | AUC (Homo sapiens [32]): 386 ng·h/mL | t1/2 (Homo sapiens [33]): 21.7 h | Drug metabolism [1]: metabolite_detected
Compound: CNC(=O)[C@@H](c1ccccc1)N1CCc2cc(OC)c(O)cc2[C@@H]1CCc1ccc(C(F)(F)F)cc1

Cmax (Homo sapiens [30]): 25.7 ng/mL | Tmax (Homo sapiens [31]): 48 min | Drug metabolism (Plasma [14]): metabolite_detected | AUC (Homo sapiens [32]): 160 ng·h/mL | t1/2 (Homo sapiens [33]): 22.1 h | Drug metabolism [1]: metabolite_detected
Compound: CNC(=O)[C@@H](c1ccccc1)N1CCc2cc(O)c(OC)cc2[C@@H]1CCc1ccc(C(F)(F)F)cc1

CL/F [38]: 717 mL/min | Tmax [39]: 48 min | bioavailability [40]: 11.4% | half-life [41]: 1070 min | Vd (Homo sapiens [42]): 683 L | Tmax [43]: 3 h
Compound: CNC(=O)[C@@H](c1ccccc1)N1CCc2cc(OC)c(OC)cc2[C@@H]1CCc1ccc(C(F)(F)F)cc1 [ALMOREXANT]

More lines, now with the values behind:

Compound: CNC(=O)[C@@H](c1ccccc1)[n+]1ccc2cc(O)c(OC)cc2c1CCc1ccc(C(F)(F)F)cc1
Drug metabolism [1]: metabolite_detected

Compound: CNC(=O)[C@@H](c1ccccc1)N1CCc2cc(O)c(O)cc2[C@@H]1CCc1ccc(C(F)(F)F)cc1
Drug metabolism [1]: metabolite_detected

Compound: CNC(=O)[C@@H](c1ccccc1)N1CCc2cc(OC)c(OC)cc2[14C@@H]1CCc1ccc(C(F)(F)F)cc1
Cmax (Blood [2]): 678 ng.Eq/ml | AUC(0-inf) [3]: 262 ng·h/mL | Tmax [4]: 0.8 h | Cmax (Homo sapiens [5]): 1050 ng.Eq/ml | Tmax (Homo sapiens [6]): 1.6 h | Cmax (Plasma [7]): 1060 ng.Eq/ml | t1/2 (Blood [8]): 39 h | Cmax [9]: 113 ng/mL | Tmax (Blood [10]): 1 h | Tmax (Plasma [11]): 1 h | t1/2 (Plasma [12]): 78 h | Drug uptake (Homo sapiens [13]): 0.11% | Drug metabolism (Plasma [14]): metabolite_detected | Tlast (Homo sapiens [15]): 1.6 h | Activity (Homo sapiens [16]): Non-toxic | Activity (Homo sapiens [17]): Non-toxic | Activity (Homo sapiens [18]): Non-toxic | half-life [19]: 1070 min | Drug excretion [20]: 38.7% | Tlast (Homo sapiens [21]): 300 h | AUCt (Homo sapiens [22]): 61.2 ng.Eq.hr/ml | blood plasma ratio [23]: 0.51 | Activity (Homo sapiens [24]): Non-toxic | Activity (Homo sapiens [25]): Non-toxic | AUC (Blood [26]): 26321 ng.Eq.hr/ml | Drug excretion [27]: 8.34% | AUC(0-t) (Homo sapiens [28]): 54100 ng.Eq.hr/ml | Drug metabolism [1]: metabolite_detected | AUC (Plasma [29]): 51547 ng.Eq.hr/ml

Compound: COc1cc2c(cc1OC)[C@H](CCc1ccc(C(F)(F)F)cc1)NC[C@H]2O (racemic)
Tmax [4]: 1.6 h | Drug uptake (Homo sapiens [34]): 28.1% | AUCt (Homo sapiens [35]): 17.2 ng.Eq.hr/ml | Tlast (Homo sapiens [36]): 1.6 h | Drug uptake (Homo sapiens [37]): 0.03%
